Key:
[1] = target: Wee1-like protein kinase (Homo sapiens) (UniProt P30291); assay: Inhibition of WEE1 (unknown origin) at 1 uM relative to control; settings: values are per cent of control
In short: (§1)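 KinomeSCAN competitive binding panel of 100 kinases; compounds tested at 1 µM in duplicate; read-out is percent […] control.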

[2] = target: Serine/threonine-protein kinase 32B (Homo sapiens) (UniProt Q9NY57); assay: Inhibition of YANK2 (unknown origin) at 1 uM relative to control; settings: values are per cent of control; in short: as §1
Serine/threonine-protein kinase 32B (Homo sapiens), sequence (Q9NY57 whole entry): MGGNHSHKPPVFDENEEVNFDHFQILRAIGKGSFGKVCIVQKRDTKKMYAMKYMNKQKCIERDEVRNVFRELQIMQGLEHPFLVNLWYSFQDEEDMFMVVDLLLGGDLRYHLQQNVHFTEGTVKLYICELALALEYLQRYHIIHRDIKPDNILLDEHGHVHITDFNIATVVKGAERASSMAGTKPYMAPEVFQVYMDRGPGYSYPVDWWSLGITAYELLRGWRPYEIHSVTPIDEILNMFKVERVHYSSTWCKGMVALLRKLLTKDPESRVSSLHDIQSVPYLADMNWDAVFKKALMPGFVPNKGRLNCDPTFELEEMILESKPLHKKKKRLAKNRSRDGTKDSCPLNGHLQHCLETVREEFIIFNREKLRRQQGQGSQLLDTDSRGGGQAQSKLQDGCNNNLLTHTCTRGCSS

[3] = target: Platelet-derived growth factor receptor beta (Homo sapiens) (UniProt P09619); assay: Inhibition of PDGFRB (unknown origin) at 1 uM relative to control; settings: values are per cent of control; in short: as §1
Platelet-derived growth factor receptor beta (Homo sapiens), sequence (P09619 whole entry): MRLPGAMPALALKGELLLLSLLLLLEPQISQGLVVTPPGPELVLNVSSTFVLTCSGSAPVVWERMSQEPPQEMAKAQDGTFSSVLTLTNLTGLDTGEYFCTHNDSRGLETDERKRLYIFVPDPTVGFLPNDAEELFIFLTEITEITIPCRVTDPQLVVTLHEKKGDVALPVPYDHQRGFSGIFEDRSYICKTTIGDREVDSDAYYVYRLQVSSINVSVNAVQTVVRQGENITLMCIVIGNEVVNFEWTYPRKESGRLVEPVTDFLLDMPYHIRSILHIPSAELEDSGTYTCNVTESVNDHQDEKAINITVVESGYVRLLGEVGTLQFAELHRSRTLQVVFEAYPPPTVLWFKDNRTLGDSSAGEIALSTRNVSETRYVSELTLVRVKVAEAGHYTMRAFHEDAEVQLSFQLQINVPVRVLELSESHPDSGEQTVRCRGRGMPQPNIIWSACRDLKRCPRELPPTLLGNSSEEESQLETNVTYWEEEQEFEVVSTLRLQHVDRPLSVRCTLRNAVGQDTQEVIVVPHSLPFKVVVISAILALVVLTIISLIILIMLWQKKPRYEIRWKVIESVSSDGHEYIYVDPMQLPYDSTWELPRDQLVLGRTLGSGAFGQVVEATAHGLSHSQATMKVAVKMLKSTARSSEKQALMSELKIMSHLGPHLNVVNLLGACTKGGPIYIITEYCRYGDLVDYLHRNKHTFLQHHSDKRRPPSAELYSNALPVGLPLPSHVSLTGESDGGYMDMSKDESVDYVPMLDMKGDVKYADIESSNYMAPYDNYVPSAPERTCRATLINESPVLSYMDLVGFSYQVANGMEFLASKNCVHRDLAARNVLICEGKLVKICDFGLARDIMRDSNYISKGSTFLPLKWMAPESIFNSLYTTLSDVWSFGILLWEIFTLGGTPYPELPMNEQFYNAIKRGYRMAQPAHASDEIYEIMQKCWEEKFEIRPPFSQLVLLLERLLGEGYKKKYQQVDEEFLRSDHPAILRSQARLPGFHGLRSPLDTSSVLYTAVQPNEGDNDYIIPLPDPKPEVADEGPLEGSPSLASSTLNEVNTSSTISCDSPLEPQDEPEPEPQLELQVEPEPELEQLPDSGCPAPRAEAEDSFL

[4] = target: Death-associated protein kinase 1 (Homo sapiens) (UniProt P53355); assay: Inhibition of DAPK1 (unknown origin) at 1 uM relative to control; values are per cent of control
[5] = target: Casein kinase I isoform gamma-2 (Homo sapiens) (UniProt P78368); assay: Inhibition of CSNK1G2 (unknown origin) at 1 uM relative to control; values are per cent of control
Casein kinase I isoform gamma-2 (Homo sapiens), sequence (P78368 whole entry, looked up, canonical isoform): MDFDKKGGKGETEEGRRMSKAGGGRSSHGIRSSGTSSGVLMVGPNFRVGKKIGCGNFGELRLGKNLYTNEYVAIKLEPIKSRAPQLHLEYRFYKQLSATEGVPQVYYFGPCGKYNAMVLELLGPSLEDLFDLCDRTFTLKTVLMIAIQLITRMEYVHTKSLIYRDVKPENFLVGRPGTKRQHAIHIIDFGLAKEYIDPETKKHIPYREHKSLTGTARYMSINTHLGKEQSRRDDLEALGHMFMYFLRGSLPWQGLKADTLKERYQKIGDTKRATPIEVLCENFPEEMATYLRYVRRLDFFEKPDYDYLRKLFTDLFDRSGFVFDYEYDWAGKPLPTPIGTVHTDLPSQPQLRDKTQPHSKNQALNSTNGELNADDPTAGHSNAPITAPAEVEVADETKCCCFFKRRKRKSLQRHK

[6] = target: T1, Calcium/calmodulin-dependent protein kinase type IV (Homo sapiens) (UniProt Q16566); assay: Inhibition of CAMK4 (unknown origin) at 1 uM relative to control; values are per cent of control
T1 sequence (whole entry): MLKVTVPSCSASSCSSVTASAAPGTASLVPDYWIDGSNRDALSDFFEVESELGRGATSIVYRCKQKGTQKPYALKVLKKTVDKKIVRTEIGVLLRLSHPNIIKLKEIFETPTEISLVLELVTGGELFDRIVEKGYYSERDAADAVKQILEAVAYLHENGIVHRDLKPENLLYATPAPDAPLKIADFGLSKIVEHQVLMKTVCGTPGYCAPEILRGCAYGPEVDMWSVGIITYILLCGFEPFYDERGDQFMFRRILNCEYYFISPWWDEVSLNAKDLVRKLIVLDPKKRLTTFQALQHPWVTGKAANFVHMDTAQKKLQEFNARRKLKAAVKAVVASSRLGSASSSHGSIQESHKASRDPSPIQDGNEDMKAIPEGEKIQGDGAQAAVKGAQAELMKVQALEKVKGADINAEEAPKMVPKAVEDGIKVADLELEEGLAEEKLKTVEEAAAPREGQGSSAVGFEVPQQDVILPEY

[7] = target: Serine/threonine-protein kinase Nek4 (Homo sapiens) (UniProt P51957); assay: Inhibition of NEK4 (unknown origin) at 1 uM relative to control; values are per cent of control
Serine/threonine-protein kinase Nek4 (Homo sapiens), sequence (P51957 whole entry, looked up, canonical isoform): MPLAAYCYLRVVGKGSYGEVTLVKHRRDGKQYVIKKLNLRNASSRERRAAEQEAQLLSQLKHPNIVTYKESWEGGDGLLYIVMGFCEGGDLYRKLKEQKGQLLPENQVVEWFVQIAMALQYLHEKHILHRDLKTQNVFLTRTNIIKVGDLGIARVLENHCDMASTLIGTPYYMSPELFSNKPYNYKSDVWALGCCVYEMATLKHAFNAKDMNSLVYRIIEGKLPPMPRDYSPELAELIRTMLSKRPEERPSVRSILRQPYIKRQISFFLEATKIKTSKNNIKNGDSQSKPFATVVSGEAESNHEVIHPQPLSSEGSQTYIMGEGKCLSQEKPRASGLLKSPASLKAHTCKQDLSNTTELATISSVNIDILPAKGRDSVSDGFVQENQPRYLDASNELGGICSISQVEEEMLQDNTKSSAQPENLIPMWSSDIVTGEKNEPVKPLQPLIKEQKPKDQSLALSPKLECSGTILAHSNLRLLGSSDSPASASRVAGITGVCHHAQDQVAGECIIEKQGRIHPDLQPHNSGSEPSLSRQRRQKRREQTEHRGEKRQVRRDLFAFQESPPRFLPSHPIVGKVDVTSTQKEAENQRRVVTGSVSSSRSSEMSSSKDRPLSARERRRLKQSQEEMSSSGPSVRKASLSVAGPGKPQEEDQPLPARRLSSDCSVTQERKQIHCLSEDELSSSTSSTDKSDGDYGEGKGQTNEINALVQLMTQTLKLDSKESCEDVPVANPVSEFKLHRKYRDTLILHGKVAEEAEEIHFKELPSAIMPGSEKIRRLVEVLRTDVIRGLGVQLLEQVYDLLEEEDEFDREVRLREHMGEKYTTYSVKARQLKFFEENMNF

[8] = target: Phosphatidylinositol 4,5-bisphosphate 3-kinase catalytic subunit alpha isoform (Homo sapiens) (UniProt P42336); assay: Inhibition of PIK3CA (unknown origin) at 1 uM relative to control; settings: values are per cent of control; in short: as §1
Phosphatidylinositol 4,5-bisphosphate 3-kinase catalytic subunit alpha isoform (Homo sapiens), sequence (P42336 whole entry, canonical isoform): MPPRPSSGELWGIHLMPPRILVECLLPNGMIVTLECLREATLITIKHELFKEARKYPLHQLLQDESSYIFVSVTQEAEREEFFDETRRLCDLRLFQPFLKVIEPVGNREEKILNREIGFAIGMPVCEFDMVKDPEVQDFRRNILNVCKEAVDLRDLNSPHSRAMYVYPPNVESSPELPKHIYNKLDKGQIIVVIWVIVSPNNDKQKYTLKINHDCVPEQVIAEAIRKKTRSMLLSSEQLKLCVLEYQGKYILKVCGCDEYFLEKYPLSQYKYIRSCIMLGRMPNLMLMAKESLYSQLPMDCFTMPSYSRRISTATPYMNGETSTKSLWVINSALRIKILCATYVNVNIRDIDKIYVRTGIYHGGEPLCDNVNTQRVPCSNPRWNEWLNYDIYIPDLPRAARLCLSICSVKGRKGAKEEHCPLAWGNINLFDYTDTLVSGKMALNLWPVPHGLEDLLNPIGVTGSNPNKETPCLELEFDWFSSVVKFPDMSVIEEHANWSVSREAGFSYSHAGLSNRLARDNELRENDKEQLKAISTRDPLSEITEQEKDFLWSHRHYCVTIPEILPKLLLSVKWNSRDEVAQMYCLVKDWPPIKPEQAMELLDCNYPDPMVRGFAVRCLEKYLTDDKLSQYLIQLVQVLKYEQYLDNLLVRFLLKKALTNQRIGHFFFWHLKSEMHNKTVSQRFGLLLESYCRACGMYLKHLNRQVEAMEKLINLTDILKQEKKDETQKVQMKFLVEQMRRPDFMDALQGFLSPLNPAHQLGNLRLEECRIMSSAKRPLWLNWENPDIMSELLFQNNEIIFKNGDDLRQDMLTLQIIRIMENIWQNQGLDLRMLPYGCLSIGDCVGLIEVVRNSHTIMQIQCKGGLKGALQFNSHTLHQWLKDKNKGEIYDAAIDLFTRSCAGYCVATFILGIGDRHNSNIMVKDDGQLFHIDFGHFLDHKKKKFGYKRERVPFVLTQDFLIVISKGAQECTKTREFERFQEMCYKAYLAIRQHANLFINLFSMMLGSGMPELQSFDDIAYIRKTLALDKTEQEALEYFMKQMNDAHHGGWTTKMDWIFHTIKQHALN

[9] = target: Serine/threonine-protein kinase Nek6 (Homo sapiens) (UniProt Q9HC98); assay: Inhibition of NEK6 (unknown origin) at 1 uM relative to control; values are per cent of control
[10] = target: Protein-tyrosine kinase 6 (Homo sapiens) (UniProt Q13882); assay: Inhibition of BRK (unknown origin) at 1 uM relative to control; values are per cent of control
Protein-tyrosine kinase 6 (Homo sapiens), sequence (Q13882 whole entry, looked up): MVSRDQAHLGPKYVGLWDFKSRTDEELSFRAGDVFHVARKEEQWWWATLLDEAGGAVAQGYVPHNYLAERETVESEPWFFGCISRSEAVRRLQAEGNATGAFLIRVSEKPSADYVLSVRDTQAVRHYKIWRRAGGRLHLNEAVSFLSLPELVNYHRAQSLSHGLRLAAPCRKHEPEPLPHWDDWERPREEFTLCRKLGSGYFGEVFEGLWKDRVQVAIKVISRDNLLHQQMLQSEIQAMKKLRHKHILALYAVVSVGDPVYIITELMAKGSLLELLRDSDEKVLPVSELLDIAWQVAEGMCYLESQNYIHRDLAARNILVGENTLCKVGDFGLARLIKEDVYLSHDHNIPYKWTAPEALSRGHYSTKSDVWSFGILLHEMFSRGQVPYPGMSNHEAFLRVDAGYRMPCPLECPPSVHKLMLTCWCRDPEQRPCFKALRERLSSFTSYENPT

[11] = target: T2, Myotonin-protein kinase (Homo sapiens) (UniProt Q09013); assay: Inhibition of DMPK (unknown origin) at 1 uM relative to control; values are per cent of control
T2 sequence (whole entry): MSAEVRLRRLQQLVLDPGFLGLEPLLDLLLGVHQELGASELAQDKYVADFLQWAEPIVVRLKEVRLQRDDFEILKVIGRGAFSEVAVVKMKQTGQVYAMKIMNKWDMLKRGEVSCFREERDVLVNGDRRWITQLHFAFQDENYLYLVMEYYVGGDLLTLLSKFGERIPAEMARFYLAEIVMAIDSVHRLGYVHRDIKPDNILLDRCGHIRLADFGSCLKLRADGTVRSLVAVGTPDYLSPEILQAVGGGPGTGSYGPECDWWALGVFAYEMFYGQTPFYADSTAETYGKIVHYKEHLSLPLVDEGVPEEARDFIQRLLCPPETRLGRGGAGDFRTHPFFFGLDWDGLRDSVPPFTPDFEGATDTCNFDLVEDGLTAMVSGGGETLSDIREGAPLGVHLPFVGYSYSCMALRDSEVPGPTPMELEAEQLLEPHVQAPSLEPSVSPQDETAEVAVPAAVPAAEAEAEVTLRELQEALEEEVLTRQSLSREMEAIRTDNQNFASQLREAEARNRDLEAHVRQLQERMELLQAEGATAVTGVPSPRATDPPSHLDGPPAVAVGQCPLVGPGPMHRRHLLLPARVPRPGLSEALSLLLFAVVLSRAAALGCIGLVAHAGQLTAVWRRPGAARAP

[12] = target: T3, Serine/threonine-protein kinase TBK1 (Homo sapiens) (UniProt Q9UHD2); assay: Inhibition of TBK1 (unknown origin) at 1 uM relative to control; settings: values are per cent of control; in short: as §1
T3 sequence (whole entry): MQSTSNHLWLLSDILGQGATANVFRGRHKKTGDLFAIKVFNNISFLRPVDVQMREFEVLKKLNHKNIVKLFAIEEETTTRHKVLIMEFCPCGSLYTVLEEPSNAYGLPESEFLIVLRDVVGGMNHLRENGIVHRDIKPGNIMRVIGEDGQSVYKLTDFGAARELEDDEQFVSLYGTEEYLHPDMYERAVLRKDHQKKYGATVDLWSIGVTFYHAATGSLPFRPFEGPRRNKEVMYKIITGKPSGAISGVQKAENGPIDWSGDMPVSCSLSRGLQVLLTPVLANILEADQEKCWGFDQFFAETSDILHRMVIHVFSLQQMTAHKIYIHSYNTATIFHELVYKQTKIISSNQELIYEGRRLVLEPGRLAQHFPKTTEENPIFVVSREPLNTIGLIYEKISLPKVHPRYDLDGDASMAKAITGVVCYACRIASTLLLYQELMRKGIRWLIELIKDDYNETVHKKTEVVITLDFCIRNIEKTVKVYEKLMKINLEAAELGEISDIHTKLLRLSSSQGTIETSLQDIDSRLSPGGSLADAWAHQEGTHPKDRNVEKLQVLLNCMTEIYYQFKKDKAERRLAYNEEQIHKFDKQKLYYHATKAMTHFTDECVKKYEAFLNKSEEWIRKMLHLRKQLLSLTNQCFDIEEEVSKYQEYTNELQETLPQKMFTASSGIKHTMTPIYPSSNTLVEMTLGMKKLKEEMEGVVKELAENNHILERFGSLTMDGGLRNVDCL

[13] = target: Mitogen-activated protein kinase kinase kinase 9 (Homo sapiens) (UniProt P80192); assay: Inhibition of MLK1 (unknown origin) at 1 uM relative to control; values are per cent of control
[14] = target: CDC7/DBF4 (Cell division cycle 7-related protein kinase/Activator of S phase kinase) (Homo sapiens, UniProt O00311); assay: Inhibition of Cdc7/Dbf4 (unknown origin)-mediated phosphorylation of MCM2 by protein-A luminescent proximity homogenous assay; type: protein-complex assay

Wee1-like protein kinase (Homo sapiens), sequence (P30291 whole entry, looked up): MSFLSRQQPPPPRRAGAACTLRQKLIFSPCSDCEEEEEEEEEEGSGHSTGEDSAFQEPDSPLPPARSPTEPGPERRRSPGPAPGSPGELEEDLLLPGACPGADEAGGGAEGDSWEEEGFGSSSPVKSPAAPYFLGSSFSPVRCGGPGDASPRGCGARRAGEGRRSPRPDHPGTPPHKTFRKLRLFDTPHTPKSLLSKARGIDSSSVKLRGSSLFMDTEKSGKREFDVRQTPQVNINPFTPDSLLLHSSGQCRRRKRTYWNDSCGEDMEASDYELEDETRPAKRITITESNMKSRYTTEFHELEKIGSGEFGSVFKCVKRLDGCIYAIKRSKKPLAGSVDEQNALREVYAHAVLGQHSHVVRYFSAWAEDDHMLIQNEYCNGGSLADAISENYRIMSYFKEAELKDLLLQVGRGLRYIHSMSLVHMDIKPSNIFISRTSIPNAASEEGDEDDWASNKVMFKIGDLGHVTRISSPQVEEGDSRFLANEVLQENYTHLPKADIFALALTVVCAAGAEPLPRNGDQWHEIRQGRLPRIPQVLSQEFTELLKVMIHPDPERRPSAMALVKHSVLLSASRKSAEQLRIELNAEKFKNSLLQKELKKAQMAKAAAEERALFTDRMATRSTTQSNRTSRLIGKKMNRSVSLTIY

residual binding, % of control [1] [%]	residual binding, % of control [2] [%]	residual binding, % of control [3] [%]	residual activity [5] [%]	residual activity [6] [%]	residual activity [7] [%]	residual binding, % of control [8] [%]	residual activity [9] [%]	residual activity [10] [%]	residual activity [11] [%]	residual binding, % of control [12] [%]	residual activity [13] [%]	IC50 [14] [nM]	Compound	residual activity [4] [%]
73	82	89	77	76	100	100	65	94	88	100	90	323	CCOC(=O)c1sc(-c2ccncc2)nc1O	77
94	88	62	5.2	100	76	83	85	80	50	100	94	6.81	COc1ccc(-c2nc(-c3ccnc(N)n3)sc2C(N)=O)c(Cl)c1	100

Compound	residual binding, % of control [1] [%]	residual binding, % of control [2] [%]	residual binding, % of control [3] [%]	residual activity [5] [%]	residual activity [6] [%]	residual activity [7] [%]	residual binding, % of control [8] [%]	residual activity [9] [%]	residual activity [10] [%]	residual activity [11] [%]	residual binding, % of control [12] [%]	residual activity [13] [%]	IC50 [14] [nM]	residual activity [4] [%]
NC(=O)c1sc(-c2ccnc(N)n2)nc1-c1ccc(Cl)cc1Cl	74	100	52	5	100	93	78	81	68	100	85	99	3.77	100

— ChEMBL document CHEMBL3259739, “Synthesis and structure-activity relationship of trisubstituted thiazoles as Cdc7 kinase inhibitors” (Eur J Med Chem, 2014)
